Legend:
Type in all cases: cell-based
[1] = Displacement of [3H]spiperone from human cloned dopamine D2L receptor D3.32E mutant expressed in HEK293 cells
Summary of the method: (§1)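 Wild-type or mutant receptor cDNA transiently transfected into HEK-293 cells (CaHPO4 or TransIT-293), grown in MEM with 10% FBS at 37 °C, 5% CO2, harvested 48 h post-transfection. Membranes prepared by homogenization and spin at 50000g.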

[2] = Displacement of [3H]spiperone from human cloned dopamine D2L receptor V2.61F mutant expressed in HEK293 cells; summary of the method: as §1
[3] = Displacement of [3H]spiperone from human cloned dopamine D2L receptor L2.64F mutant expressed in HEK293 cells; summary of the method: as §1
[4] = Displacement of [3H]spiperone from human cloned dopamine D2L receptor FV3.28,3.29LM mutant expressed in HEK293 cells; summary of the method: as §1
[5] = Displacement of [3H]spiperone from human cloned dopamine D2L receptor V2.61F/FV3.28,3.29LM mutant expressed in HEK293 cells; summary of the method: as §1
[6] = Displacement of [3H]spiperone from human cloned dopamine D2L receptor H6.55A mutant expressed in HEK293 cells; summary of the method: as §1
[7] = Displacement of [3H]spiperone from human cloned dopamine D2L receptor H6.55F mutant expressed in HEK293 cells; summary of the method: as §1
D(4) dopamine receptor [8] = biological target: T1, D(4) dopamine receptor (Homo sapiens, UniProt P21917); assay: Displacement of [3H]spiperone from wild type human cloned dopamine D4 receptor expressed in HEK293 cells
T1 sequence (P21917 whole entry): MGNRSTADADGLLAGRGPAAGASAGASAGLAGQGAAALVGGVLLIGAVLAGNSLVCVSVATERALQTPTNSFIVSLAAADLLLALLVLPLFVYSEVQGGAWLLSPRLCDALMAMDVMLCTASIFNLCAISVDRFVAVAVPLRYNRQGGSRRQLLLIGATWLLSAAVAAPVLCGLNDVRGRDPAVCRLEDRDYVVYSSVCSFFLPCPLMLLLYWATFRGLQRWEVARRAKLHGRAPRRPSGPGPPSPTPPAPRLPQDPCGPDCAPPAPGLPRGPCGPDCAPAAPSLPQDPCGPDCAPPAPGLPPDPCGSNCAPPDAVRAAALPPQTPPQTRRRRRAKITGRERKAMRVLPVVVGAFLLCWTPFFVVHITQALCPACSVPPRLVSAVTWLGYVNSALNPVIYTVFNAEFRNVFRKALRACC

HEK293 [9] = assay: Selectivity ratio of Ki for human cloned dopamine D2L receptor D3.32E mutant to Ki for wild type human cloned dopamine D2L receptor expressed in HEK293 cells
Summary of the method: (§2)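 Wild-type or mutant receptor cDNA transiently transfected into HEK-293 cells, which were grown in MEM with 10% FBS at 37 °C and 5% CO2 and harvested 48 h after transfection. Membranes were homogenised and pelleted at 50000g. Competition against [3H]spiperone (0.1-0.7 nM final) used 20-200 μg/mL protein. Ki was derived from EC50, 2-18 independent experiments in triplicate. Ratios are mutant Ki over wild-type Ki.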

HEK293 [10] = assay: Selectivity ratio of Ki for human cloned dopamine D2L receptor V2.61F mutant to Ki for wild type human cloned dopamine D2L receptor expressed in HEK293 cells; summary of the method: as §2
HEK293 [11] = assay: Selectivity ratio of Ki for human cloned dopamine D2L receptor L2.64F mutant to Ki for wild type human cloned dopamine D2L receptor expressed in HEK293 cells; summary of the method: as §2
HEK293 [12] = assay: Selectivity ratio of Ki for human cloned dopamine D2L receptor FV3.28,3.29LM mutant to Ki for wild type human cloned dopamine D2L receptor expressed in HEK293 cells; summary of the method: as §2
HEK293 [13] = assay: Selectivity ratio of Ki for human cloned dopamine D2L receptor V2.61F/FV3.28,3.29LM mutant to Ki for wild type human cloned dopamine D2L receptor expressed in HEK293 cells; summary of the method: as §2
HEK293 [14] = assay: Selectivity ratio of Ki for human cloned dopamine D2L receptor E181V/I183S mutant to Ki for wild type human cloned dopamine D2L receptor expressed in HEK293 cells; summary of the method: as §2
HEK293 [15] = assay: Selectivity ratio of Ki for human cloned dopamine D2L receptor H6.55A mutant to Ki for wild type human cloned dopamine D2L receptor expressed in HEK293 cells; summary of the method: as §2
HEK293 [16] = assay: Selectivity ratio of Ki for human cloned dopamine D2L receptor H6.55F mutant to Ki for wild type human cloned dopamine D2L receptor expressed in HEK293 cells; summary of the method: as §2
HEK293 [17] = assay: Selectivity ratio of Ki for human cloned dopamine D3 receptor D3.32E mutant to Ki for wild type human cloned dopamine D3 receptor expressed in HEK293 cells; summary of the method: as §2
HEK293 [18] = assay: Selectivity ratio of Ki for human cloned dopamine D3 receptor V2.61F mutant to Ki for wild type human cloned dopamine D3 receptor expressed in HEK293 cells; summary of the method: as §2
HEK293 [19] = assay: Selectivity ratio of Ki for human cloned dopamine D3 receptor L2.64F mutant to Ki for wild type human cloned dopamine D3 receptor expressed in HEK293 cells; summary of the method: as §2
HEK293 [20] = assay: Selectivity ratio of Ki for human cloned dopamine D3 receptor FV3.28,3.29LM mutant to Ki for wild type human cloned dopamine D3 receptor expressed in HEK293 cells; summary of the method: as §2
HEK293 [21] = assay: Selectivity ratio of Ki for human cloned dopamine D3 receptor V2.61F/FV3.28,3.29LM mutant to Ki for wild type human cloned dopamine D3 receptor expressed in HEK293 cells; summary of the method: as §2
HEK293 [22] = assay: Selectivity ratio of Ki for human cloned dopamine D3 receptor V180E/S182I mutant to Ki for wild type human cloned dopamine D3 receptor expressed in HEK293 cells; summary of the method: as §2
HEK293 [23] = assay: Selectivity ratio of Ki for human cloned dopamine D3 receptor H6.55A mutant to Ki for wild type human cloned dopamine D3 receptor expressed in HEK293 cells; summary of the method: as §2
CHO [24] = assay: Selectivity ratio of Ki for human cloned dopamine D2L receptor to Ki for human cloned dopamine D3 receptor expressed in CHO cells
CHO [25] = assay: Selectivity ratio of Ki for human cloned dopamine D2L receptor to Ki for human cloned dopamine D4 receptor expressed in CHO cells
D(2) dopamine receptor [26] = biological target: T2, D(2) dopamine receptor (Homo sapiens, UniProt P14416); assay: Displacement of [3H]spiperone from wild type human cloned dopamine D2L receptor expressed in HEK293 cells
T2 sequence (P14416 whole entry): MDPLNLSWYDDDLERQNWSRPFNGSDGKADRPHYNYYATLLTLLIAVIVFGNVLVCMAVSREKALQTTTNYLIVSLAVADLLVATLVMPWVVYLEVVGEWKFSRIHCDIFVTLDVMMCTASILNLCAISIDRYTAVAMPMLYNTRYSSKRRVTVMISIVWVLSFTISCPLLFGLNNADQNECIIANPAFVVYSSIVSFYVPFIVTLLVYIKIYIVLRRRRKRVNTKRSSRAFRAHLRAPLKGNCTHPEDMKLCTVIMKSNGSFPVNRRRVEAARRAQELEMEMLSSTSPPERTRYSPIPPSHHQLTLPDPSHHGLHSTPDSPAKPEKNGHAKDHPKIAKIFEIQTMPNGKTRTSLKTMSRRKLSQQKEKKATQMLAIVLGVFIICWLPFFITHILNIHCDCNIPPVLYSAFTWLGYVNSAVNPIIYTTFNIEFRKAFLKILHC

D(2) dopamine receptor [27] = biological target: D(2) dopamine receptor (Homo sapiens, UniProt P14416, E181V/I183S); assay: Displacement of [3H]spiperone from human cloned dopamine D2L receptor E181V/I183S mutant expressed in HEK293 cells; summary of the method: as §2
Chain of D(2) dopamine receptor (Homo sapiens, UniProt P14416, E181V/I183S) (P14416 whole entry E181V/I183S): as the sequence (P14416 whole entry) above, with E181V, I183S counted along it

D(3) dopamine receptor [28] = biological target: T3, D(3) dopamine receptor (Homo sapiens, UniProt P35462); assay: Displacement of [3H]spiperone from wild type human cloned dopamine D3 receptor expressed in HEK293 cells
T3 sequence (P35462 whole entry): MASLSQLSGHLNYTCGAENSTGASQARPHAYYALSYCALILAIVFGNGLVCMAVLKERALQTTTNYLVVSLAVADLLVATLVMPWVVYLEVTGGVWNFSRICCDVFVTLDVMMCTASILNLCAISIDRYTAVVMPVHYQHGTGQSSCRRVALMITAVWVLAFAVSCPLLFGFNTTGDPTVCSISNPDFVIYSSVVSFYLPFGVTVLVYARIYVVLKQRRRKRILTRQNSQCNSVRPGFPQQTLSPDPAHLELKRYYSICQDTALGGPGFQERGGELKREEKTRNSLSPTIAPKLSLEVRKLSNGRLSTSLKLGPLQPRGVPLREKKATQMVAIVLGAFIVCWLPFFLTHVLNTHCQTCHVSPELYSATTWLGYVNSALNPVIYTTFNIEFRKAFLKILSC

D(3) dopamine receptor [29] = biological target: D(3) dopamine receptor (Homo sapiens, UniProt P35462, D110E); assay: Displacement of [3H]spiperone from human cloned dopamine D3 receptor D3.32E mutant expressed in HEK293 cells
Chain of D(3) dopamine receptor (Homo sapiens, UniProt P35462, D110E) (P35462 as listed by the source D110E): as the sequence (P35462 whole entry) above, with G9S, D110E counted along it

D(3) dopamine receptor [30] = biological target: D(3) dopamine receptor (Homo sapiens, UniProt P35462, V87F); assay: Displacement of [3H]spiperone from human cloned dopamine D3 receptor V2.61F mutant expressed in HEK293 cells
Chain of D(3) dopamine receptor (Homo sapiens, UniProt P35462, V87F) (P35462 as listed by the source V87F): as the sequence (P35462 whole entry) above, with G9S, V87F counted along it

D(3) dopamine receptor [31] = biological target: T3, D(3) dopamine receptor; assay: Displacement of [3H]spiperone from human cloned dopamine D3 receptor L2.64F mutant expressed in HEK293 cells
D(3) dopamine receptor [32] = biological target: T3, D(3) dopamine receptor; assay: Displacement of [3H]spiperone from human cloned dopamine D3 receptor FV3.28,3.29LM mutant expressed in HEK293 cells
D(3) dopamine receptor [33] = biological target: D(3) dopamine receptor (Homo sapiens, UniProt P35462, F106L/V107M/V87F); assay: Displacement of [3H]spiperone from human cloned dopamine D3 receptor V2.61F/FV3.28,3.29LM mutant expressed in HEK293 cells
Chain of D(3) dopamine receptor (Homo sapiens, UniProt P35462, F106L/V107M/V87F) (P35462 as listed by the source V87F/F106L/V107M): as the sequence (P35462 whole entry) above, with G9S, V87F, F106L, V107M counted along it

D(3) dopamine receptor [34] = biological target: D(3) dopamine receptor (Homo sapiens, UniProt P35462, S182I/V180E); assay: Displacement of [3H]spiperone from human cloned dopamine D3 receptor V180E/S182I mutant expressed in HEK293 cells
Chain of D(3) dopamine receptor (Homo sapiens, UniProt P35462, S182I/V180E) (P35462 as listed by the source V180E/S182I): as the sequence (P35462 whole entry) above, with G9S, V180E, S182I counted along it

D(3) dopamine receptor [35] = biological target: D(3) dopamine receptor (Homo sapiens, UniProt P35462, H349A); assay: Displacement of [3H]spiperone from human cloned dopamine D3 receptor H6.55A mutant expressed in HEK293 cells
Chain of D(3) dopamine receptor (Homo sapiens, UniProt P35462, H349A) (P35462 as listed by the source H349A): as the sequence (P35462 whole entry) above, with G9S, H349A counted along it

D(2) dopamine receptor [36] = biological target: T2, D(2) dopamine receptor; assay: Displacement of [3H]spiperone from human cloned dopamine D2L receptor expressed in CHO cells
D(3) dopamine receptor [37] = biological target: T3, D(3) dopamine receptor; assay: Displacement of [3H]spiperone from human cloned dopamine D3 receptor expressed in CHO cells
D(4) dopamine receptor [38] = biological target: T1, D(4) dopamine receptor; assay: Displacement of [3H]spiperone from human cloned dopamine D4 receptor expressed in CHO cells
Summary of the method: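 Membranes from CHO cells stably expressing human D4 (Bmax 700-1800 fmol/mg). Curves fit by nonlinear regression, sigmoid model giving IC50 and slope; Ki ± SEM from 2-9 experiments in triplicate.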

Row | SMILES | Ki [1] [µM] | Ki [2] [µM] | Ki [3] [µM] | Ki [4] [µM] | Ki [5] [µM] | Ki [6] [µM] | Ki [7] [µM] | Ratio Ki (HEK293 [10]) | Ratio Ki (HEK293 [12]) | Ratio Ki (HEK293 [13]) | Ratio Ki (HEK293 [15]) | Ratio Ki (HEK293 [20]) | Ratio Ki (HEK293 [21]) | Ratio Ki (CHO [24]) | Ratio Ki (CHO [25]) | Ki (D(2) dopamine receptor [26]) [µM] | Ki (D(3) dopamine receptor [28]) [µM] | Ki (D(3) dopamine receptor [30]) [µM] | Ki (D(3) dopamine receptor [32]) [µM] | Ki (D(3) dopamine receptor [33]) [µM] | other results
1 | COc1ccccc1N1CCN(CCCCNC(=O)c2cc3ccccn3n2)CC1 | 3.5 | 0.92 | 0.94 | 0.22 | 0.12 | 0.021 | 0.34 | – | – | – | – | – | – | – | – | – | – | – | – | – | –
2 | Clc1ccc(N2CCN(Cc3cc4ccccn4n3)CC2)cc1 | 5.1 | 1.2 | 2 | 0.3 | 0.066 | 0.32 | 1.6 | 0.53 | 0.13 | 0.03 | 0.14 | 0.09 | 0.009 | 0.64 | 1500 | 2.3 | 8.3 | 9.2 | 0.73 | 0.076 | Ki (D(4) dopamine receptor [8]): 0.0068 µM; Ratio Ki (HEK293 [9]): 2.2; Ratio Ki (HEK293 [11]): 0.89; Ratio Ki (HEK293 [14]): 19; Ratio Ki (HEK293 [16]): 0.7; Ratio Ki (HEK293 [17]): 1.4; Ratio Ki (HEK293 [18]): 1.1; Ratio Ki (HEK293 [19]): 0.19; Ratio Ki (HEK293 [22]): 0.31; Ratio Ki (HEK293 [23]): 0.005; Ki (D(2) dopamine receptor [27]): 47 µM; Ki (D(3) dopamine receptor [29]): 12 µM; Ki (D(3) dopamine receptor [31]): 1.6 µM; Ki (D(3) dopamine receptor [34]): 2.5 µM; Ki (D(3) dopamine receptor [35]): 0.046 µM
3 | Clc1ccc(N2CCN(CCCCCc3cc4ccccn4n3)CC2)cc1 | – | 0.74 | – | 1.1 | 0.47 | 0.17 | – | 3.3 | 4.9 | 2.1 | 0.74 | 2.4 | 5.1 | 0.43 | 3.5 | 0.22 | 0.22 | 1.9 | 0.53 | 1.1 | Ratio Ki (HEK293 [18]): 8.8; Ki (D(2) dopamine receptor [36]): 0.16 µM; Ki (D(3) dopamine receptor [37]): 0.37 µM; Ki (D(4) dopamine receptor [38]): 0.046 µM
4 | CSc1ccccc1N1CCN(CCCCNC(=O)c2cc3ccccn3n2)CC1 | 1.3 | 0.13 | 0.12 | 0.065 | – | 0.011 | 0.16 | 3.4 | 1.8 | 0.7 | 0.3 | 36 | 80 | 46 | 0.25 | 0.037 | 0.16 | 0.23 | 0.033 | 0.018 | Ki (D(4) dopamine receptor [8]): 0.31 µM; Ratio Ki (HEK293 [9]): 34; Ratio Ki (HEK293 [11]): 3; Ratio Ki (HEK293 [14]): 3.4; Ratio Ki (HEK293 [16]): 4.3; Ratio Ki (HEK293 [19]): 66; Ratio Ki (HEK293 [22]): 1.5; Ratio Ki (HEK293 [23]): 1.3; Ki (D(2) dopamine receptor [36]): 0.016 µM; Ki (D(3) dopamine receptor [37]): 0.00035 µM; Ki (D(4) dopamine receptor [38]): 0.065 µM; Ki (D(2) dopamine receptor [27]): 0.13 µM; Ki (D(3) dopamine receptor [29]): 0.0005 µM; Ki (D(3) dopamine receptor [31]): 0.058 µM; Ki (D(3) dopamine receptor [34]): 0.04 µM; Ki (D(3) dopamine receptor [35]): 0.00076 µM
5 | COc1ccccc1N1CCN(CCCNC(=O)c2cnn3ccccc23)CC1 | 0.72 | 0.45 | 0.39 | 0.11 | 0.083 | 0.0016 | 0.069 | – | – | – | – | – | – | – | – | – | – | – | – | – | –
